Results as given in ChEMBL document CHEMBL4152290, “1H-Benzo[d]imidazoles and 3,4-dihydroquinazolin-4-ones: Design, synthesis and antitubercular activity” (Eur J Med Chem, 2018).
Values after ≈ are worked out from the molar mass of the structure shown.

Legend:
[1] = species: Danio rerio; experiment: Induction of neurological impairment in Zebrafish AB embryos assessed as alteration in locomotor activity by measuring swimming activity at 3 to 20 uM measured at 5 days post fertilization; type: organism-based; details: in vivo, 120 h
Method in brief: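 Larvae were exposed from 2 hpf in fish water with 1% DMSO. At 5 dpf each larva was placed singly in a well of water or treatment solution. After 1 min acclimation, it was video-tracked for 5 min at 15 positions/s, and distance travelled was scored.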

[2] = tested on: Mycobacterium tuberculosis; experiment: Antitubercular activity against Mycobacterium tuberculosis H37Rv ATCC 27294 after 7 days by resazurin dye based assay; type: functional; details: H37Rv ATCC 27294, 168 h
Method in brief: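 Resazurin microtiter MIC in 7H9 with 10% ADC. Two-fold dilutions from 1 mg/mL DMSO stocks span 25.0–0.05, 10.0–0.02 or 0.02–0.0004 µg/mL, with 2.5% DMSO final. Inoculum is bead-declumped culture grown in 7H9/10% OADC/0.05% Tween 80, diluted to OD600 0.006. Plates run 7 days at 37 °C, then 0.01% resazurin for 48 h. MIC is the lowest concentration preventing the blue-to-pink change. Three independent tests.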

[3] = Cytotoxicity against human HepG2 cells assessed as cell viability at 10 ug/ml after 72 hrs by neutral red uptake assay (reference value: 100%); type: cell-based; details: read-out: Activity
Method in brief: (§1)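 Seeding was 2×10^3/well for HepG2 and HaCat and 1×10^3/well for Vero. After 24 h, cells received 10 µg/mL final (2% DMSO) for 72 h at 37 °C, 5% CO2. They were washed with PBS, given neutral red 25 µg/mL in serum-free medium for 3 h, washed, and extracted 30 min with acetic acid/EtOH/water 1:50:49. A540 was read. Viability is relative to 2% DMSO controls; mean ± SEM, three experiments in triplicate.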

[4] = Cytotoxicity against human HaCaT cells assessed as cell viability at 10 ug/ml after 72 hrs by MTT assay (reference value: 100%); type: cell-based; details: read-out: Activity
Method in brief: (§2)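 Cells were grown in DMEM with 10% heat-inactivated FBS and penicillin-streptomycin, seeded at 2×10^3/well (HepG2, HaCat) or 1×10^3/well (Vero), then left 24 h. Compound was applied at 10 µg/mL final (2% DMSO) for 72 h at 37 °C, 5% CO2. MTT 1 mg/mL was added for 3 h, formazan dissolved in DMSO, and A595 read. Viability is expressed relative to 2% DMSO wells; mean ± SEM, triplicates, three independent experiments.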

[5] = Cytotoxicity against human HaCaT cells assessed as cell viability at 10 ug/ml after 72 hrs by neutral red uptake assay (reference value: 100%); type: cell-based; details: read-out: Activity; method in brief: as §1
[6] = Cytotoxicity against African green monkey Vero assessed as cell viability at 10 ug/ml after 72 hrs by MTT assay (reference value: 100%); type: cell-based; details: chlorocebus sabaeus, Vero cells; read-out: Activity; method in brief: as §2
[7] = Cytotoxicity against African green monkey Vero assessed as cell viability at 10 ug/ml after 72 hrs by neutral red uptake assay (reference value: 100%); type: cell-based; details: chlorocebus sabaeus, Vero cells; read-out: Activity; method in brief: as §1
[8] = Selectivity index, ratio of cytotoxic concentration for human HepG2 cells by MTT assay to MIC for Mycobacterium tuberculosis H37Rv ATCC 27294; type: toxicity; details: read-out: Selectivity Index
[9] = Selectivity index, ratio of cytotoxic concentration for human HepG2 cells by neutral red uptake assay to MIC for Mycobacterium tuberculosis H37Rv ATCC 27294; type: toxicity; details: read-out: Selectivity Index
[10] = Selectivity index, ratio of cytotoxic concentration for human HaCaT cells by MTT assay to MIC for Mycobacterium tuberculosis H37Rv ATCC 27294; type: toxicity; details: read-out: Selectivity Index
[11] = Selectivity index, ratio of cytotoxic concentration for African green monkey Vero cells by MTT assay to MIC for Mycobacterium tuberculosis H37Rv ATCC 27294; type: toxicity; details: read-out: Selectivity Index
[12] = Selectivity index, ratio of cytotoxic concentration for African green monkey Vero cells by neutral red uptake assay to MIC for Mycobacterium tuberculosis H37Rv ATCC 27294; type: toxicity; details: read-out: Selectivity Index
[13] = Stability of the compound in PBS containing 10% DMSO at 25 degC measured immediately by HPLC analysis; type: physicochemical; details: read-out: Stability
[14] = Stability of the compound in PBS containing 10% DMSO at 25 degC measured after 3 hrs by HPLC analysis; type: physicochemical; details: buffer
[15] = Stability of the compound in PBS containing 10% DMSO at 25 degC measured after 12 hrs by HPLC analysis; type: physicochemical; details: buffer
[16] = Stability of the compound in PBS containing 10% DMSO at 25 degC measured after 24 hrs by HPLC analysis; type: physicochemical; details: buffer
[17] = Stability of the compound in PBS containing 10% DMSO at 25 degC measured after 48 hrs by HPLC analysis; type: physicochemical; details: buffer
[18] = Stability of the compound in PBS containing 10% DMSO at 37 degC measured immediately by HPLC analysis; type: physicochemical; details: read-out: Stability
[19] = Stability of the compound in PBS containing 10% DMSO at 37 degC measured after 6 hrs by HPLC analysis; type: physicochemical; details: read-out: Stability
[20] = Stability of the compound in PBS containing 10% DMSO at 37 degC measured after 9 hrs by HPLC analysis; type: physicochemical; details: PBS containing 10% DMSO; read-out: Stability
[21] = Stability of the compound in PBS containing 10% DMSO at 37 degC measured after 12 hrs by HPLC analysis; type: physicochemical; details: read-out: Stability
[22] = Stability of the compound in PBS containing 10% DMSO at 37 degC measured after 24 hrs by HPLC analysis; type: physicochemical; details: PBS containing 10% DMSO; read-out: Stability
[23] = Stability of the compound in PBS containing 10% DMSO at 37 degC measured after 48 hrs by HPLC analysis; type: physicochemical; details: read-out: Stability
[24] = species: Danio rerio; experiment: Cardiotoxicity in Zebrafish AB embryos assessed as heart beat rate at 15 uM measured at 2 days post fertilization by stereomicroscopic method (reference value: 128.7 to 146.3 bpm); type: organism-based; details: in vivo, 48 h
[25] = species: Danio rerio; experiment: Cardiotoxicity in Zebrafish AB embryos assessed as heart beat rate at 3 uM measured at 2 days post fertilization by stereomicroscopic method (reference value: 128.7 to 146.3 bpm); type: organism-based; details: in vivo, 48 h
[26] = species: Danio rerio; experiment: Cardiotoxicity in Zebrafish AB embryos assessed as heart beat rate at 15 uM measured at 5 days post fertilization by stereomicroscopic method (reference value: 148.1 to 158.2 bpm); type: organism-based; details: in vivo, 120 h
[27] = species: Danio rerio; experiment: Toxicity in Zebrafish AB embryos assessed as morphological alteration by measuring effect on body length of larvae at 3 to 20 uM measured at 2 to 5 days post fertilization by stereomicroscopic method; type: organism-based; details: in vivo
Method in brief: (§3)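 AB embryos are treated from 2 hpf to 5 dpf at 3.0, 15.0 and 20.0 µM in fish water with 1% DMSO, at 28 °C. Controls are fish water and 1% DMSO. Larvae are photographed under a stereomicroscope (3×) at 2 and 5 dpf, n = 30. Body length (µm), ocular distance (µm) and eye surface area (µm²) are measured from the images.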

[28] = species: Danio rerio; experiment: Toxicity in Zebrafish AB embryos assessed as morphological alteration by measuring effect on ocular distance at 3 to 20 uM measured at 2 to 5 days post fertilization by stereomicroscopic method; type: organism-based; details: in vivo; method in brief: as §3

| Compound | Activity [1] | MIC [2] [µM] | viability at 72 h, 10 ug/ml [3] [%] | viability at 72 h, 10 ug/ml [4] [%] | viability at 72 h, 10 ug/ml [5] [%] | viability at 72 h, 10 ug/ml [6] [%] | viability at 72 h, 10 ug/ml [7] [%] | selectivity ratio [8] | selectivity ratio [9] | selectivity ratio [10] | selectivity ratio [11] | selectivity ratio [12] | remaining at 0 h [13] [%] | Stability [14] [%] | Stability [15] [%] | Stability [16] [%] | Stability [17] [%] | remaining at 0 h [18] [%] | remaining at 6 h [19] [%] | remaining at 9 h [20] [%] | also measured |
| --- | --- | --- | --- | --- | --- | --- | --- | --- | --- | --- | --- | --- | --- | --- | --- | --- | --- | --- | --- | --- | --- |
| CC1CCC(NC(=O)CSc2nc3ccccc3c(=O)[nH]2)CC1 (centres undefined) | Non-Toxic | 0.24 (≈ 0.0795 µg/mL) | 96 | 95 | 94 | 84 | 95 | ≤ 32 | ≤ 32 | ≤ 32 | ≤ 32 | ≤ 32 | 100 | 97 | 100 | 111 | 125 | 100 | 59 | 69 | remaining at 12 h [21]: 70%; remaining at 24 h [22]: 43%; remaining at 48 h [23]: 48%; Activity [24]: 127.2 bpm; Activity [25]: 122.3 bpm; Activity [26]: 150.3 bpm; Activity [27]: Non-Toxic; Activity [28]: Non-Toxic |
| O=C(CSc1nc2ccccc2c(=O)[nH]1)NC1CCCCCC1 | Non-Toxic | 0.48 (≈ 0.159 µg/mL) | 105 | 100 | 88 | 91 | 94 | ≤ 32 | ≤ 32 | ≤ 32 | ≤ 32 | ≤ 32 | 100 | 80 | 92 | 122 | 123 | 100 | 67 | 68 | remaining at 12 h [21]: 81%; remaining at 24 h [22]: 66%; remaining at 48 h [23]: 71%; Activity [24]: 136.5 bpm; Activity [25]: 139.6 bpm; Activity [26]: 160.4 bpm; Activity [27]: Non-Toxic; Activity [28]: Non-Toxic |
| O=C(CSc1nc2ccccc2c(=O)[nH]1)NCC1CCCCC1 | Non-Toxic | 0.94 (≈ 0.312 µg/mL) | 97 | 98 | 88 | 89 | 97 | ≤ 32 | ≤ 32 | ≤ 32 | ≤ 32 | ≤ 32 | 100 | 103 | 112 | 114 | 125 | 100 | 109 | 112 | remaining at 12 h [21]: 111%; remaining at 24 h [22]: 104%; remaining at 48 h [23]: 105%; Activity [24]: 143.2 bpm; Activity [25]: 140.7 bpm; Activity [26]: 158.9 bpm; Activity [27]: Non-Toxic; Activity [28]: Non-Toxic |
